GASC-1 inh = inhibitors of GASC-1 histone demethylase, primary screen, biochemical, fluorescence, DELFIA europium. Lysine-specific demethylase 4C (Homo sapiens), Q9H3R0. GST-JMJD2C(1-420) H3K9me3 demethylation. inhibition, % at 2.35 µM. 0.069% of 330,000 active;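 active means more than half of a compound's replicate wells show inhibition beyond 50%, single wells judged on their own value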;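 further: signal counts dimethyl H3K9 product captured on neutravidin plate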
Target sequence (Q9H3R0 1-420 limits assumed): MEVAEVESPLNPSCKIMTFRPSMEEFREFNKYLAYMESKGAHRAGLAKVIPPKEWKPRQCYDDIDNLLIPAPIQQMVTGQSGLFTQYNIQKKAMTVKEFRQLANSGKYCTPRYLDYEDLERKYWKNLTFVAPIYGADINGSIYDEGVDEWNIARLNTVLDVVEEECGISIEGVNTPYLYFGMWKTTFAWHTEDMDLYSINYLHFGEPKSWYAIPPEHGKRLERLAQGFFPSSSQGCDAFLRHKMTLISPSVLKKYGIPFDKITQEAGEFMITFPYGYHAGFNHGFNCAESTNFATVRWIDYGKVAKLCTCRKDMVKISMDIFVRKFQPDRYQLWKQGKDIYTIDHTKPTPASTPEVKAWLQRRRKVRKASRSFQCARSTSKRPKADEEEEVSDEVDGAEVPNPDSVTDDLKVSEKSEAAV
GC-A act = GC-A stimulated cGMP production enhancers – HEK293 GC-A cells, cGMP TR-FRET, EC30 ANP, primary screen; Atrial natriuretic peptide receptor 1 (Homo sapiens), P16066; 0% at EC30 ANP, 100% saturating ANP; activation, % at 10 µM; 0.14% of 370,000 active; AID 1671463, 2021; in the data active means activation above about 40%
Lipid droplet = inhibitors of hepatocyte lipid droplet formation, primary screen, imaging, high-throughput imaging, BODIPY stain | AML12 mouse hepatocytes, oleate lipid droplets | inhibition, % at 6.5 µM | 0.4% of 240,000 active | AID 1656, 2009;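 active means lipid droplet intensity inhibited by at least 50%, with more than 500 cells counted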
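Assay system: AML12 mouse liver cells | Compound: 6.5 µM single-point dosing | Schedule: Overnight exposure | Technique: Fluorescence imaging, 20x objective, two fields per well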
GC-B act = human GC-B receptor activators, primary screen, HEK293 GC-B cells, cGMP TR-FRET, EC30 CNP. Atrial natriuretic peptide receptor 2 (Homo sapiens), P20594. 0.11% of 370,000 active. activation, % at 10 µM. 0% at EC30 CNP, 100% saturating CNP;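 active means activation at 10 µM reaching about 35% in either raw or pattern-adjusted values, limit read from the data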
NR3A LBD binder = binders of NR3A ligand-binding domain, primary screen, biophysical, differential scanning fluorimetry, uHTS | Glutamate receptor ionotropic, NMDA 3A (GRIN3A) ligand-binding domain | 2.5% of 340,000 active | AID 1259313, 2017 | NR3A LBD differential scanning fluorimetry, Tm shift; 0% = protein alone, 100% = glycine-bound protein | Tm shift relative to glycine control, % at 25 µM;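 active means melting temperature shift of at least 10% of the positive control shift, at one fixed dose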
aDG glyco up = activators of alpha-DG glycosylation, primary screen, uHTS, Pro5-aDG cells, AlphaScreen; activation, % at 10 µM; alpha-DG glycosylation AlphaScreen (IIH6); 0% Pro5, 100% B10-LARGE cell signal; AID 624168, 2012; 0.22% of 360,000 active;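 active means activation of at least 8% versus controls, or a plate z-score of at least 8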;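 further: Pro5 are CHO cells carrying HIG-tagged alpha-DG that lacks glycosylation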
aDG conf = alpha-DG glycosylation enhancers, retest, confirmation, single concentration, Pro5-aDG cells; AID 651671, 2012; shares compounds with aDG glyco up; IIH6 AlphaLISA; scaled to LARGE-overexpressing B10 cells as 100%; activation, % at 10 µM (by protocol); 17% of 600 active;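 active means activation of at least 7% in one or more replicates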;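 further: cells exposed to compound for two days before detection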
Of the large screens only hits and unclear results are named; the others gave an inactive call (follow-up assays come after a bar, where shown). A selection: hits, their analogues and other compounds. The true share with any hit is near 3%.

Cc1c(Cl)cccc1NC(=O)CCNC(=O)N1CC(=O)Nc2ccccc21	none
Nc1ccn([C@@H]2O[C@H](C(=O)N[C@H](Cc3ccccc3)C(=O)N3CCN(CC(=O)N4CCCC4)CC3)[C@@H](O)[C@H]2O)c(=O)n1	none (no result: GASC-1 inh, Lipid droplet, NR3A LBD binder, aDG glyco up)
COc1ccc(CN2C(=O)C(CC(=O)NC3CCCC3)CC(C(=O)N(C(C)C)C(C)C)=C2C)cc1 (stereo unspecified)	aDG glyco up 5.0 (no result: GASC-1 inh, Lipid droplet, NR3A LBD binder) | aDG conf inactive
COc1ccc(Cn2c(NC(=O)c3ccccc3)nc(Cc3ccccc3)c2-c2ccccc2)c(OC)c1	none (no result: GASC-1 inh, Lipid droplet, NR3A LBD binder, aDG glyco up)
COc1ccc(-n2c(COc3ccc(C)cc3)nnc2SCC(=O)Nc2ccc(S(=O)(=O)Nc3cc(C)nc(C)n3)cc2)cc1	none (no result: GASC-1 inh, Lipid droplet, NR3A LBD binder, aDG glyco up)
Cc1cccc(OCC(=O)Nc2cc(S(=O)(=O)N3CCOCC3)ccc2N2CCCC2)c1C	aDG glyco up 7.4 (no result: Lipid droplet) | aDG conf inactive
Cc1cccc(C)c1NC(=O)CSc1nc2[nH]c(=O)cc(O)c2s1	aDG glyco up 18.5 (no result: Lipid droplet) | aDG conf inactive
CCCCCC(O)(c1ccc(OC)cc1)C(CN1CCOCC1)c1ccccc1 (stereo unspecified)	none
COC(=O)[C@]12C[C@H](CC(=O)NCCCN3CCCC3=O)C(=O)N(CCc3ccc(OC)c(OC)c3)C1=C[C@H](C1CCCC1)O[C@@H]2C	none (no result: GASC-1 inh, Lipid droplet, NR3A LBD binder, aDG glyco up)
O=C(NN=Cc1c[nH]c2ccccc12)NN=Cc1c[nH]c2ccccc12	none (no result: GASC-1 inh, Lipid droplet, NR3A LBD binder)
CCN(CC)C(=O)CC[C@H]1CC[C@]2(CCCN(Cc3nccs3)C2)O1	none (no result: GASC-1 inh, Lipid droplet, NR3A LBD binder, aDG glyco up)
O=C1C(=O)N(CCS(=O)(=O)c2ccccc2)c2ccc(F)cc21	aDG glyco up 7.6 | aDG conf 5.4
CN(C)S(=O)(=O)c1ccc(C(=O)NCc2ccc3[nH]c4c(c3c2)CCCC4)cc1	none
COc1ccccc1CCNCc1ccc(OC)c(OCc2ccccc2)c1	aDG glyco up 5.6 | aDG conf inactive
CC(=O)N1CCN(c2ccc(N3CCN(C(C)=O)[C@H](C)C3)c(C)c2)[C@H](C)C1	none (no result: GASC-1 inh, Lipid droplet, NR3A LBD binder, aDG glyco up)
COCCN(Cc1ccc(C)cc1)C(=O)[C@H]1O[C@@H](n2cnc(C(N)=O)n2)[C@H](O)[C@@H]1O	none (no result: GASC-1 inh, Lipid droplet, NR3A LBD binder, aDG glyco up)
CC(CCCC(C)(C)O)NC(=O)c1cc(COc2ccc3ncccc3c2)on1 (stereo unspecified)	none
CCN1CCN(c2ccc(NC(=O)COc3ccc(Cl)cc3C)cc2)CC1	aDG glyco up 5.2 (no result: Lipid droplet) | aDG conf inactive
CCOC1=C2CN(S(=O)(=O)c3ccc(C)cc3)[C@H](c3ccccc3)C[C@@H]2N(S(=O)(=O)c2ccc(C)cc2)[C@H](c2ccccc2)C1	aDG glyco up 6.8 (no result: GASC-1 inh, Lipid droplet, NR3A LBD binder) | aDG conf inactive
c1cncc(-c2nnc(-c3cccnc3)nn2)c1	aDG glyco up 13.0 (no result: Lipid droplet) | aDG conf 7.6
COc1cccc(N2CCN(c3ccc([N+](=O)[O-])cn3)CC2)c1	aDG glyco up 3.4 | aDG conf inactive
CCOC(=O)c1cc(-c2ccc(F)cc2)n(CCC(=O)NC2CCN(Cc3ccccc3)CC2)c1C	aDG glyco up 8.4 | aDG conf 3.5
CCNC(=S)Nc1ccc(NC(=O)c2ccccc2O)cc1	none
O=C(CN1C(=O)NC(Cc2c[nH]c3ccccc23)C1=O)Nc1cccc(S(=O)(=O)N2CCCC2)c1 (stereo unspecified)	none
COc1ccc2[nH]c3c(N4CCN(Cc5ccc6c(c5)OCO6)CC4)ncnc3c2c1	aDG glyco up 8.3 (no result: Lipid droplet) | aDG conf inactive

Source: PubChem BioAssay (several laboratories)
